Values after ≈ are worked out from the molar mass of the structure shown.
What was measured:
[1] = Antifungal activity against Rhinocladiella aquaspersa; assay type: functional
Summary of the method: (§1)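 Dematiaceous fungi were tested by the EUCAST spore-forming mold reference procedure: flat-bottom microdilution plates, RPMI 1640 plus 2% glucose, inoculum 2 × 105 to 5 × 10^5 CFU/ml. Endpoints were read visually at 24 and 48 h. Polyenes and azoles: 100% growth reduction vs drug-free control. CPF: minimum effective concentration. Run in duplicate and repeated twice.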

Candida albicans = test: Antifungal activity against Candida albicans by EUCAST method; assay type: functional
Summary of the method: (§2)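 Broth microdilution in flat-bottom plates in RPMI 1640 with 2% glucose; inoculum 0.5 × 105 to 2.5 × 10^5 CFU/ml. MICs were read spectrophotometrically at 24 h. AMB endpoint: ≥90% growth reduction vs drug-free control well. Azole and CPF endpoint: 50% reduction in optical density. MFC was taken as the lowest concentration giving 99% killing.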

Nakaseomyces glabratus = test: Antifungal activity against Candida glabrata by EUCAST method; assay type: functional; summary of the method: as §2
Candida parapsilosis = test: Antifungal activity against Candida parapsilosis by EUCAST method; assay type: functional; conditions: Lodderomyces parapsilosis; summary of the method: as §2
Pichia kudriavzevii = test: Antifungal activity against Candida krusei by EUCAST method; assay type: functional; summary of the method: as §2
Clavispora lusitaniae = test: Antifungal activity against Candida lusitaniae by EUCAST method; assay type: functional; summary of the method: as §2
Candida tropicalis = test: Antifungal activity against Candida tropicalis by EUCAST method; assay type: functional; summary of the method: as §2
[2] = test system: Meyerozyma guilliermondii; test: Antifungal activity against Candida guilliermondii by EUCAST method; assay type: functional; summary of the method: as §2
Saccharomyces cerevisiae = test: Antifungal activity against Saccharomyces cerevisiae by EUCAST method; assay type: functional
Summary of the method: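 EUCAST broth microdilution for yeasts in flat-bottom plates, RPMI 1640 with 2% glucose, inoculum 0.5 × 105 to 2.5 × 10^5 CFU/ml. […] MFC is the lowest concentration giving 99% killing.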

[3] = Antifungal activity against Cryptococcus neoformans var. neoformans by EUCAST method; assay type: functional; conditions: Cryptococcus deneoformans
Summary of the method: (§3)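 EUCAST yeast microdilution, modified for nonfermentative yeasts: plates were sealed and agitated at 350 rpm and 30°C for 48 h.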

Cryptococcus gattii = test: Antifungal activity against Cryptococcus neoformans var. gattii by EUCAST method; assay type: functional, Cryptococcus bacillisporus; summary of the method: as §3
Trichosporon inkin = test: Antifungal activity against Trichosporon inkin by EUCAST method; assay type: functional
Summary of the method: (§4)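 Nonfermentative yeasts were tested by the EUCAST microdilution recommendations with one change: plates were sealed and agitated at 350 rpm and 30°C for 48 h.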

Trichosporon asahii = test: Antifungal activity against Trichosporon asahii by EUCAST method; assay type: functional; summary of the method: as §4
Geotrichum candidum = test: Antifungal activity against Geotrichum candidum by EUCAST method; assay type: functional
Aspergillus fumigatus = test: Antifungal activity against Aspergillus fumigatus by EUCAST method; assay type: functional
Aspergillus terreus = test: Antifungal activity against Aspergillus terreus by EUCAST method; assay type: functional
Aspergillus flavus = test: Antifungal activity against Aspergillus flavus by EUCAST method; assay type: functional
Aspergillus niger = test: Antifungal activity against Aspergillus niger by EUCAST method; assay type: functional
Rhizomucor = test: Antifungal activity against Rhizomucor species by EUCAST method; assay type: functional
Summary of the method: (§5)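 Broth microdilution following the EUCAST reference procedure for spore-forming moulds, in flat-bottom plates with RPMI 1640 plus 2% glucose. Inoculum was 2 × 10^5 to 5 × 10^5 CFU/ml. MICs were read visually at 24 and 48 h as 100% growth reduction versus a drug-free control for polyenes and azoles. MEC was used for caspofungin. Tests were run in duplicate and repeated twice.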

Lichtheimia corymbifera = test: Antifungal activity against Absidia corymbifera by EUCAST method; assay type: functional
Absidia = test: Antifungal activity against Absidia species by EUCAST method; assay type: functional
[4] = Antifungal activity against Rhizopus microsporus var. oligosporus by EUCAST method; assay type: functional; summary of the method: as §5
Rhizopus arrhizus = test: Antifungal activity against Rhizopus oryzae by EUCAST method; assay type: functional; summary of the method: as §5
Rhizopus = test: Antifungal activity against Rhizopus species by EUCAST method; assay type: functional; summary of the method: as §5
Mucor hiemalis = test: Antifungal activity against Mucor hiemalis by EUCAST method; assay type: functional
Mucor = test: Antifungal activity against Mucor species by EUCAST method; assay type: functional
Cunninghamella = test: Antifungal activity against Cunninghamella species by EUCAST method; assay type: functional
Scedosporium apiospermum = test: Antifungal activity against Scedosporium apiospermum by EUCAST method; assay type: functional; summary of the method: as §5
Talaromyces marneffei = test: Antifungal activity against Penicillium marneffei by EUCAST method; assay type: functional
Penicillium sp. = test: Antifungal activity against Penicillium species by EUCAST method; assay type: functional
Fusarium solani = test: Antifungal activity against Fusarium solani by EUCAST method; assay type: functional
Fusarium oxysporum = test: Antifungal activity against Fusarium oxysporum by EUCAST method; assay type: functional
Sporothrix schenckii = test: Antifungal activity against Sporothrix schenckii by EUCAST method; assay type: functional; summary of the method: as §5
Curvularia lunata = test: Antifungal activity against Curvularia lunata by EUCAST method; assay type: functional; summary of the method: as §1
Curvularia australiensis = test: Antifungal activity against Bipolaris australiensis by EUCAST method; assay type: functional; summary of the method: as §1
[5] = Antifungal activity against Rhinocladiella aquaspersa by EUCAST method; assay type: functional; summary of the method: as §1

`CC[C@@H]([C@H](C)O)n1ncn(-c2ccc(N3CCN(c4ccc(OC[C@@H]5CO[C@@](Cn6cncn6)(c6ccc(F)cc6F)C5)cc4)CC3)cc2)c1=O` [POSACONAZOLE] showed an MFC [1] of 0.125 µg/mL (≈ 0.178 µM), an MIC (Candida albicans) of 0.14 µg/mL (≈ 0.2 µM) and an MIC (Nakaseomyces glabratus) of 1.58 µg/mL (≈ 2.25 µM). For the same molecule, the MIC (Candida parapsilosis) was 0.05 µg/mL (≈ 0.0713 µM), the MIC (Pichia kudriavzevii) was 0.68 µg/mL (≈ 0.97 µM) and the MIC (Clavispora lusitaniae) was 0.06 µg/mL (≈ 0.0856 µM). It also gave an MIC (Candida tropicalis) of 0.12 µg/mL (≈ 0.171 µM), an MIC [2] of 0.45 µg/mL (≈ 0.642 µM) and an MIC (Saccharomyces cerevisiae) of 0.66 µg/mL (≈ 0.942 µM). It also gave an MIC [3] of 0.14 µg/mL (≈ 0.2 µM), an MIC (Cryptococcus gattii) of 0.06 µg/mL (≈ 0.0856 µM) and an MIC (Trichosporon inkin) of 0.28 µg/mL (≈ 0.4 µM). For the same molecule, the MIC (Trichosporon asahii) was 6 µg/mL (≈ 8.56 µM), the MIC (Geotrichum candidum) was 0.37 µg/mL (≈ 0.528 µM) and the MIC (Aspergillus fumigatus) was 0.37 µg/mL (≈ 0.528 µM). The MIC (Aspergillus terreus) was 0.19 µg/mL (≈ 0.271 µM), the MIC (Aspergillus flavus) was 0.21 µg/mL (≈ 0.3 µM) and the MIC (Aspergillus niger) was 0.26 µg/mL (≈ 0.371 µM). It also gave an MIC (Rhizomucor) of 2.23 µg/mL (≈ 3.18 µM), an MIC (Lichtheimia corymbifera) of 0.29 µg/mL (≈ 0.414 µM) and an MIC (Absidia) of 0.33 µg/mL (≈ 0.471 µM). For the same molecule, the MIC [4] was 5.33 µg/mL (≈ 7.61 µM), the MIC (Rhizopus arrhizus) was 1.89 µg/mL (≈ 2.7 µM) and the MIC (Rhizopus) was 0.78 µg/mL (≈ 1.11 µM). The MIC (Mucor hiemalis) was 1.33 µg/mL (≈ 1.9 µM), the MIC (Mucor) was 0.72 µg/mL (≈ 1.03 µM) and the MIC (Cunninghamella) was 2 µg/mL (≈ 2.85 µM). It also gave an MIC (Scedosporium apiospermum) of 1 µg/mL (≈ 1.43 µM), an MIC (Talaromyces marneffei) of 0.06 µg/mL (≈ 0.0856 µM) and an MIC (Penicillium sp.) of 0.05 µg/mL (≈ 0.0713 µM). The MIC (Fusarium solani) was 1 µg/mL (≈ 1.43 µM), the MIC (Fusarium oxysporum) was 0.12 µg/mL (≈ 0.171 µM) and the MIC (Sporothrix schenckii) was 0.25 µg/mL (≈ 0.357 µM). It also gave an MIC (Curvularia lunata) of 0.25 µg/mL (≈ 0.357 µM), an MIC (Curvularia australiensis) of 0.12 µg/mL (≈ 0.171 µM) and an MIC [5] of 0.06 µg/mL (≈ 0.0856 µM).

— ChEMBL document CHEMBL1275524, “Activities of antifungal agents against yeasts and filamentous fungi: assessment according to the methodology of the European Committee on Antimicrobial Susceptibility Testing” (2008)
